Experimental findings from ChEMBL document CHEMBL1138189 (J Med Chem, 2006) are described below.

One experiment has as its target Adenosine receptor A2a (Homo sapiens, UniProt P29274). Description: Displacement of [3H]ZM-241385 from human adenosine A2A receptor expressed in HEK293 cells. The experiment is classed as cell-based. The procedure, abridged:
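Human A2A receptor membranes in 50 mM Tris HCl, 10 mM MgCl2, pH 7.4, competed against [3H]-ZM241385 at 6-8 test concentrations for 60 min at 25 °C. NECA defined nonspecific binding. Bound label was collected on glass-fiber filters by filtration and counted. Means ± SEM.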

Experiment [1] deals with T1, Adenosine receptor A2b (Homo sapiens) (UniProt P29275).
T1 sequence (whole entry): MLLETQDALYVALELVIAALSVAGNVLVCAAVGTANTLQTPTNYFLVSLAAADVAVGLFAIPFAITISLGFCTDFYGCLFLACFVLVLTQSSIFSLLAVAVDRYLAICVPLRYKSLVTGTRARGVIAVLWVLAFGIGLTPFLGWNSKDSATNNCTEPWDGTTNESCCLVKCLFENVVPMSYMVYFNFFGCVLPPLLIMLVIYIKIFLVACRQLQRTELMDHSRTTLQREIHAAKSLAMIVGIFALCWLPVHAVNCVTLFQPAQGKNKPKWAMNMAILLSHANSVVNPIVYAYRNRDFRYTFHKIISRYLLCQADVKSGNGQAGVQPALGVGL
Description: Inhibition of NECA-stimulated cAMP accumulation in CHO cells expressing human adenosine A2B receptor at 1 uM. Format: functional, cell-based.

Experiment [2] concerns the target T2, Adenosine receptor A1 (Homo sapiens) (UniProt P30542).
T2 sequence (whole entry): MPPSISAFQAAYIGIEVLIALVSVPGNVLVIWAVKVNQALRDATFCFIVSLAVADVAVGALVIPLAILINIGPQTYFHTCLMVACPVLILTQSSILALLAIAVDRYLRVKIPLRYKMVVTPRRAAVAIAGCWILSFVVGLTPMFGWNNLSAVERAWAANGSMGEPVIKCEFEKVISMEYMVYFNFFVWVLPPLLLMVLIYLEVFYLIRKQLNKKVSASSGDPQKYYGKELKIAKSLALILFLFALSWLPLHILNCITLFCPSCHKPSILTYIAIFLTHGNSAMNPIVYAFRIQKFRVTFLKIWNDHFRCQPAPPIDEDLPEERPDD
Description: Inhibition of [3H]DPCPX binding to human adenosine A1 receptor expressed in CHO cells at 1 uM. The experiment is classed as cell-based. The procedure, abridged:
(§1)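 CHO membranes bearing recombinant human A1 receptor, in 50 mM Tris HCl pH 7.4, incubated 120 min at 25 °C with 1 nM [3H]DPCPX and 6-8 test concentrations. CHA defined nonspecific binding. Bound and free label were separated on GF/B glass-fiber filters and counted. […] Means ± SEM.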

Experiment [3] has as its target Adenosine receptors; A1 & A3 (Homo sapiens) (UniProt P30542+P0DMS8). Description: Selectivity for human adenosine A3 over human adenosine A1 receptor. Format: protein assay.
The target in the next experiment is T3, Adenosine receptor A1 (Homo sapiens, UniProt P30542).
T3 sequence (P30542 whole entry): T2 sequence (whole entry)
Kind of experiment: Displacement of [3H]DPCPX from human adenosine A1 receptor expressed in CHO cells. The experiment is classed as cell-based. The procedure, abridged: as §1

A further experiment addresses T4, Adenosine receptor A3 (Homo sapiens, UniProt P0DMS8).
T4 sequence (P0DMS8 whole entry): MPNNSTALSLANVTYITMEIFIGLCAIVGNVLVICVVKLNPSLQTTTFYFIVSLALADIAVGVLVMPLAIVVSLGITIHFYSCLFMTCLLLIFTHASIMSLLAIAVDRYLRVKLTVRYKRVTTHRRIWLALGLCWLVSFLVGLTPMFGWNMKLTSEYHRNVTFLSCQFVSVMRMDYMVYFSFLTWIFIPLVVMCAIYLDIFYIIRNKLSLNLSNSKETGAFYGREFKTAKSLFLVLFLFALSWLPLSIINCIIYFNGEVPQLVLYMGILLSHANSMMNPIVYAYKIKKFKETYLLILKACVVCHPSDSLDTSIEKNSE
Kind of experiment: Displacement of [3H]MRE3008-F20 from human adenosine A3 receptor expressed in HEK293 cells. Format: cell-based. The procedure, abridged:
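Assays ran in duplicate with 1 nM [3H]MRE3008-F20 on human A3 receptor membranes in 50 mM Tris HCl, 10 mM MgCl2, pH 7.4, at 6-8 ligand concentrations, for 120 min at 4 °C. Bound label was separated by GF/B filtration and counted. Means ± SEM.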

The target in the next experiment is T5, Adenosine receptor A2b (Homo sapiens, UniProt P29275).
T5 sequence (P29275 whole entry): T1 sequence (whole entry)
Kind of experiment: Inhibition of NECA-stimulated cAMP accumulation in CHO cells expressing human adenosine A2B receptor. Format: functional, cell-based. The procedure, abridged:
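Trypsinized A2B-transfected CHO cells (1 × 10⁶ per assay) were preincubated 10 min at 37 °C in pH 7.4 salt buffer with 2 IU/mL adenosine deaminase and Ro 20-1724, then stimulated with 100 nM NECA plus antagonist. Stopped with cold 6% TCA, ether-extracted, and cAMP measured by [3H]cAMP competition with adrenal binding protein. IC50 derived.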

Experiment [4] addresses Adenosine receptors; A2a & A3 (Homo sapiens) (UniProt P0DMS8+P29274). Kind of experiment: Selectivity for human adenosine A3 over human adenosine A2A receptor. The experiment is classed as protein assay.

pIC50, pKi: −log10 of the molar value. “And” between values parts separate entries of the source, which are not always exact repeats. Identical values can stand only once.

Sequence of Adenosine receptor A2a (P29274 whole entry): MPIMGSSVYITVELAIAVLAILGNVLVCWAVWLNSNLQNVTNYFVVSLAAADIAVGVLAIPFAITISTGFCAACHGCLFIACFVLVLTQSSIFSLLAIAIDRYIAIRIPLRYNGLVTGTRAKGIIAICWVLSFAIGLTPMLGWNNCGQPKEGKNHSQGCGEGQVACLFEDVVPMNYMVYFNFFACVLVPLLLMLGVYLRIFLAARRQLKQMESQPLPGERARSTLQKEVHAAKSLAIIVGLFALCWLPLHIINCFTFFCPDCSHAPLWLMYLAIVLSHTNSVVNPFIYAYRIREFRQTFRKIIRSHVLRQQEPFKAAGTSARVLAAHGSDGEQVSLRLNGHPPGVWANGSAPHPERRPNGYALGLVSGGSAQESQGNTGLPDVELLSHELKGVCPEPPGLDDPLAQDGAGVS
Sequence of Adenosine receptors; A2a & A3 (Homo sapiens) (P29274 whole entry, looked up, one chain of several): as the sequence (P29274 whole entry) above

Take `Cn1cc2c(nc(NC(=O)Nc3cc[n+]([O-])cc3)n3nc(-c4ccco4)nc23)n1`: the negative logarithm of the Ki (pKi) at Adenosine receptor A2a is 6.82; at Adenosine receptor A1, below 6.00; at Adenosine receptor A3, 7.68. Moreover, the inhibition in experiment [1] is 12%; in experiment [2], 35%. For the same compound, the Ratio Ki in experiment [3] is above 47; in experiment [4], 7.3. At Adenosine receptor A2b, this compound showed a pIC50 below 6.00.

In the case of `Cn1cc2c(nc(NC(=O)Nc3ccncc3)n3nc(-c4ccco4)nc23)n1` [listing 1 of 3 here], the inhibition in experiment [1] was 12% and 20%.

As to `Cc1ccc(NC(=O)Nc2nc3nn(C)cc3c3nc(-c4ccco4)nn23)s1`, the pKi on Adenosine receptor A2a was 6.04; on Adenosine receptor A1, below 6.00; on Adenosine receptor A3, 8.00. Also, the inhibition in experiment [1] worked out at 20%; in experiment [2], 10%. In addition, the values for the Ratio Ki in experiment [3] and in experiment [4] were above 100 and 92, respectively. The compound further had a pIC50 at Adenosine receptor A2b below 6.00.

For the compound `Cn1cc2c(nc(NC(=O)Nc3ccncc3)n3nc(-c4ccco4)nc23)n1` [listing 2 of 3 here], the figures for the pKi at Adenosine receptor A2a and on Adenosine receptor A1 were 6.96 and 6.45, respectively. Besides, at Adenosine receptor A2b, the pIC50 was below 6.00.

Regarding `Cn1cc2c(nc(NC(=O)Nc3cc4ccccc4o3)n3nc(-c4ccco4)nc23)n1`, the figures for the negative logarithm of the Ki (pKi) at Adenosine receptor A2a, on Adenosine receptor A1 and on Adenosine receptor A3 were 7.22, below 6.00 and 7.92, respectively. Besides, the inhibition in experiment [2] stood at 22%. For the same compound, the Ratio Ki in experiment [3] was above 83; in experiment [4] it was 5. Besides, the pIC50 on Adenosine receptor A2b is 6.60.

With `Cn1cc2c(nc(NC(=O)Nc3cccnc3)n3nc(-c4ccco4)nc23)n1` [listing 1 of 3 here], the inhibition in experiment [1] is 18% and 24%. Moreover, the Ratio Ki in experiment [3] is 445 and 522; in experiment [4], 281 and 284.

`Cn1cc2c(nc(NC(=O)Nc3cc[n+](C)cc3)n3nc(-c4ccco4)nc23)n1`: the pKi at Adenosine receptor A2a is 6.55; at Adenosine receptor A1, below 6.00; on Adenosine receptor A3, 7.55. Further, the inhibition in experiment [1] was determined as 6%; in experiment [2], 20%. In addition, the Ratio Ki is above 36 in experiment [3] and 10 in experiment [4]. Besides, the pIC50 on Adenosine receptor A2b is below 6.00.

Take `Cn1cc2c(nc(NC(=O)Nc3cccnc3)n3nc(-c4ccco4)nc23)n1` [listing 2 of 3 here]: the results for the negative-log Ki (pKi) at Adenosine receptor A2a, at Adenosine receptor A1 and at Adenosine receptor A3 were 6.81, 6.61 and 9.26, respectively. Besides, the pIC50 on Adenosine receptor A2b was below 6.00.

`Cn1cc2c(nc(NC(=O)Nc3cccc[n+]3C)n3nc(-c4ccco4)nc23)n1`: the figures for the pKi on Adenosine receptor A2a, on Adenosine receptor A1 and at Adenosine receptor A3 were 7.19, 6.40 and 8.89, respectively. In addition, the Ratio Ki in experiment [3] worked out at 307; in experiment [4] it was 49. This compound showed a negative-log IC50 (pIC50) at Adenosine receptor A2b of 6.55.

For `Cc1sccc1NC(=O)Nc1nc2nn(C)cc2c2nc(-c3ccco3)nn12`, the negative-log Ki (pKi) at Adenosine receptor A2a is 6.39; on Adenosine receptor A1, below 6.00; at Adenosine receptor A3 it was 8.46. Further, the results for the inhibition in experiment [1] and in experiment [2] were 31% and 24%, respectively. Moreover, the Ratio Ki in experiment [3] was above 286; in experiment [4], 117. At Adenosine receptor A2b, this compound gave a pIC50 below 6.00.

Turning to `Cn1cc2c(nc(NC(=O)Nc3ccoc3)n3nc(-c4ccco4)nc23)n1`, the pKi at Adenosine receptor A2a was 6.40; on Adenosine receptor A1, below 6.00; at Adenosine receptor A3, 7.96. Besides, the inhibition worked out at 4% in experiment [1] and 20% in experiment [2]. In addition, the Ratio Ki in experiment [3] is above 90; in experiment [4] it was 36. This compound had a negative-log IC50 (pIC50) on Adenosine receptor A2b below 6.00.

Regarding `Cn1cc2c(nc(NC(=O)Nc3ccc[n+]([O-])c3)n3nc(-c4ccco4)nc23)n1`, the negative-log Ki (pKi) at Adenosine receptor A2a was 7.12; on Adenosine receptor A1, 6.26; on Adenosine receptor A3 it was 8.00. Further, the Ratio Ki came out at 55 in experiment [3] and 7.5 in experiment [4]. The compound also had a pIC50 against Adenosine receptor A2b of 6.59.

Regarding `Cn1cc2c(nc(NC(=O)Nc3ccncc3)n3nc(-c4ccco4)nc23)n1` [listing 3 of 3 here], the pKi was 7.19 at Adenosine receptor A2a and 6.59 at Adenosine receptor A1. Besides, the pIC50 against Adenosine receptor A2b (cho) was below 6.00.

Take `Cn1cc2c(nc(NC(=O)Nc3ccccn3)n3nc(-c4ccco4)nc23)n1` [listing 1 of 3 here]: the results for the negative-log Ki (pKi) on Adenosine receptor A2a, at Adenosine receptor A1 and on Adenosine receptor A3 were 6.74, 6.58 and 9.30, respectively. The compound further gave a pIC50 against Adenosine receptor A2b below 6.00.

`Cn1cc2c(nc(NC(=O)Nc3ccc4ccccc4n3)n3nc(-c4ccco4)nc23)n1`: the pKi at Adenosine receptor A2a is 6.09; at Adenosine receptor A1 it was below 6.00; at Adenosine receptor A3 it was 6.96. The inhibition was determined as 17% in experiment [1] and 12% in experiment [2]. For the same compound, the Ratio Ki was above 9 in experiment [3] and 7.3 in experiment [4]. The compound also showed a pIC50 against Adenosine receptor A2b below 6.00.

In the case of `Cn1cc2c(nc(NC(=O)Nc3ccc[n+](C)c3)n3nc(-c4ccco4)nc23)n1`, the pKi at Adenosine receptor A2a was 7.38; on Adenosine receptor A1 it was 6.48; on Adenosine receptor A3, 8.28. The results for the Ratio Ki in experiment [3] and in experiment [4] were 62 and 8, respectively. For the same compound, the negative-log IC50 (pIC50) at Adenosine receptor A2b was 6.61.

`Cn1cc2c(nc(NC(=O)Nc3ccco3)n3nc(-c4ccco4)nc23)n1`: the results for the pKi on Adenosine receptor A2a, on Adenosine receptor A1 and on Adenosine receptor A3 were 6.46, below 6.00 and 7.80, respectively. Further, the inhibition in experiment [1] was 8%; in experiment [2], 25%. In addition, the Ratio Ki in experiment [3] was above 62.5; in experiment [4], 22. At Adenosine receptor A2b, this compound had a negative logarithm of the IC50 (pIC50) below 6.00.

In the case of `Cn1cc2c(nc(NC(=O)Nc3cccnc3)n3nc(-c4ccco4)nc23)n1` [listing 3 of 3 here], the negative-log Ki (pKi) at Adenosine receptor A2a was 6.90; at Adenosine receptor A1, 6.64; on Adenosine receptor A3, 9.36. On Adenosine receptor A2b (cho), this compound had a pIC50 below 6.00.

As to `Cn1cc2c(nc(NC(=O)Nc3ccccn3)n3nc(-c4ccco4)nc23)n1` [listing 2 of 3 here], the results for the negative logarithm of the Ki (pKi) on Adenosine receptor A2a, at Adenosine receptor A1 and on Adenosine receptor A3 were 6.85, 6.68 and 9.46, respectively. The pIC50 against Adenosine receptor A2b (cho) is below 6.00.

As for `Cn1cc2c(nc(NC(=O)Nc3cccc[n+]3[O-])n3nc(-c4ccco4)nc23)n1`, the negative logarithm of the Ki (pKi) on Adenosine receptor A2a was 6.96; at Adenosine receptor A1 it was 6.10; on Adenosine receptor A3, 8.46. Besides, the Ratio Ki came out at 228 in experiment [3] and 31 in experiment [4]. The negative-log IC50 (pIC50) at Adenosine receptor A2b is 6.49.

For `Cn1cc2c(nc(NC(=O)Nc3ccccn3)n3nc(-c4ccco4)nc23)n1` [listing 3 of 3 here], the inhibition in experiment [1] was 20% and 16%. In addition, the Ratio Ki in experiment [3] is 530 and 600; in experiment [4], 360 and 400.
